From ChEMBL document CHEMBL3739331, “Synthesis and Bioactivities of Kanamycin B-Derived Cationic Amphiphiles” (J Med Chem, 2015)
In brackets after ≈: the same amount, converted by molar mass. Activity calls are given as the source filed them. The calls are words filed in the database; no cut-off is given here.

Columns and labels:
Candida albicans [1] = assay: Antifungal activity against azole-resistant Candida albicans ATCC 90819 after 48 hrs in presence of posaconazole by checkerboard microdilution assay; format: functional; settings: ATCC 90819, 48 h
Summary of the method: (§1)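 Checkerboard combinations of the aminoglycoside amphiphile with posaconazole against yeast strains, run in duplicate. Each agent's MIC is taken alone and in combination. The fractional inhibitory concentration index (FICI) is calculated to classify the interaction.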

Candida albicans [2] = assay: Antifungal activity against azole-susceptible Candida albicans ATCC MYA-2310 after 48 hrs in presence of posaconazole by checkerboard microdilution assay; format: functional; settings: ATCC MYA-2310, 48 h; summary of the method: as §1
Candida albicans [3] = assay: Antifungal activity against azole-resistant Candida albicans MYA-1237 after 48 hrs in presence of posaconazole by checkerboard microdilution assay; format: functional; settings: MYA-1237, 48 h; summary of the method: as §1
Candida albicans [4] = assay: Antifungal activity against azole-resistant Candida albicans MYA-1003 after 48 hrs in presence of posaconazole by checkerboard microdilution assay; format: functional; settings: MYA-1003, 48 h; summary of the method: as §1
Candida albicans [5] = assay: Antifungal activity against azole-resistant Candida albicans ATCC 64124 at sub-MIC measured over 24 hrs by time-kill assay; format: functional, organism-based
Summary of the method: (§2)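 Time-kill assay on C. albicans ATCC 64124 cultures exposed to test compound at 1/2 MIC, MIC and higher concentrations. Amphotericin B at 1 μg/mL and a no-drug culture serve as controls. CFU are counted at intervals over 24 h.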

Candida albicans [6] = assay: Antifungal activity against azole-resistant Candida albicans ATCC 64124 at MIC measured after 6 hrs by time-kill assay; format: functional; summary of the method: as §2
Candida albicans [7] = assay: Antifungal activity against azole-resistant Candida albicans ATCC 64124 assessed as cell death after 24 hrs by time-kill assay; format: functional, organism-based; summary of the method: as §2
Candida albicans [8] = assay: Antifungal activity against azole-resistant Candida albicans ATCC 64124 assessed as cell membrane permeabilization at twice the MIC after 1 hr by propidium iodide-staining based fluorescence microscopic analysis (reference value: <2%); format: functional
[9] = Hemolytic activity against mouse RBC at 125 ug/ml after 60 mins; format: ADME, cell-based, Erythrocyte; settings: red blood cells, read-out: Activity
A549 = assay: Cytotoxicity against human A549 cells after 24 hrs by resazurin assay; format: cell-based; settings: Homo sapiens, A549, 24 h
[10] = Cytotoxicity against human BEAS2B cells after 24 hrs by resazurin assay; format: cell-based, BEAS-2B; settings: Homo sapiens, BEAS-2B
Klebsiella pneumoniae = assay: Antibacterial activity against Klebsiella pneumoniae ATCC 27736 by microdilution method; format: functional
Summary of the method: (§3)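 Broth microdilution MIC against the named bacterial strain, reported in μg/mL; each determination run at least in duplicate.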

[11] = Activity of AAC(3)-4 (unknown origin) assessed as compound acetylation activity by Ellman's method
Candida albicans [12] = assay: Antifungal activity against azole-resistant Candida albicans ATCC 64124 assessed as cell membrane permeabilization at 1 times MIC after 1 hr by propidium iodide-staining based fluorescence microscopic analysis (reference value: <2%); format: functional
Bacillus subtilis = assay: Antibacterial activity against Bacillus subtilis 168 by microdilution method; format: functional; settings: subsp. subtilis str. 168; summary of the method: as §3
Staphylococcus aureus [13] = assay: Antibacterial activity against methicillin-resistant Staphylococcus aureus by microdilution method; format: functional
Summary of the method: (§4)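 Broth microdilution MIC, in μg/mL, against a panel of Gram-positive and Gram-negative strains. Run at least in duplicate.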

Staphylococcus aureus [14] = assay: Antibacterial activity against Staphylococcus aureus NRS385 (USA 300) by microdilution method; format: functional; summary of the method: as §4
Staphylococcus aureus [15] = assay: Antibacterial activity against Staphylococcus aureus NRS22 (USA 600) by microdilution method; format: functional; summary of the method: as §3
[16] = system: Staphylococcus epidermidis; assay: Antibacterial activity against Staphylococcus epidermidis ATCC 12228 by microdilution method; format: functional; summary of the method: as §3
Enterococcus = assay: Antibacterial activity against vancomycin-resistant Enterococcus by microdilution method; format: functional; summary of the method: as §4
Acinetobacter baumannii = assay: Antibacterial activity against Acinetobacter baumannii ATCC 19606 by microdilution method; format: functional; summary of the method: as §3
Enterobacter cloacae = assay: Antibacterial activity against Enterobacter cloacae ATCC 13047 by microdilution method; format: functional; summary of the method: as §3
Escherichia coli = assay: Antibacterial activity against Escherichia coli MC1061 by microdilution method; format: functional; summary of the method: as §4
Pseudomonas aeruginosa = assay: Antibacterial activity against Pseudomonas aeruginosa ATCC 27853 by microdilution method; format: functional; summary of the method: as §3
Salmonella enterica = assay: Antibacterial activity against Salmonella enterica ATCC 14028 by microdilution method; format: functional; summary of the method: as §3
[17] = system: Bacillus subtilis subsp. subtilis str. 168; assay: Activity of Bacillus subtilis 168 APH(2'')-1a assessed as compound phosphorylation activity by Ellman's method
[18] = Activity of AAC(6')-1e/APH(2'')-1a (unknown origin) assessed as compound acetylation activity by Ellman's method
Serratia marcescens = assay: Activity of Serratia marcescens AAC(6')-2d assessed as compound acetylation activity by Ellman's method
[19] = system: Mycobacterium tuberculosis; assay: Activity of Mycobacterium tuberculosis AAC(2')-1c assessed as compound acetylation activity by Ellman's method
[20] = system: Mycobacterium tuberculosis; assay: Activity of Mycobacterium tuberculosis Eis assessed as compound acetylation activity by Ellman's method
Candida albicans [21] = assay: Antifungal activity against azole-resistant Candida albicans ATCC 10231 after 48 hrs by microbroth dilution method; format: functional; settings: ATCC 10231, 48 h
Summary of the method: (§5)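 Yeast MIC by broth microdilution, run in duplicate. The aminoglycoside compounds are read as MIC-0 (complete inhibition). Azoles are read as MIC-2 (50% inhibition).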

Candida albicans [22] = assay: Antifungal activity against azole-resistant Candida albicans ATCC 64124 after 48 hrs by microbroth dilution method; format: functional; settings: ATCC 64124, 48 h; summary of the method: as §5
Candida albicans [23] = assay: Antifungal activity against azole-susceptible Candida albicans ATCC MYA-2876 after 48 hrs by microbroth dilution method; format: functional; settings: ATCC MYA-2876, 48 h; summary of the method: as §5
Candida albicans [24] = assay: Antifungal activity against azole-resistant Candida albicans ATCC 90819 after 48 hrs by microbroth dilution method; format: functional; settings: ATCC 90819, 48 h; summary of the method: as §5
Candida albicans [25] = assay: Antifungal activity against azole-susceptible Candida albicans ATCC MYA-2310 after 48 hrs by microbroth dilution method; format: functional; settings: ATCC MYA-2310, 48 h; summary of the method: as §5
Candida albicans [26] = assay: Antifungal activity against azole-resistant Candida albicans MYA-1237 after 48 hrs by microbroth dilution method; format: functional; settings: MYA-1237, 48 h; summary of the method: as §5
Candida albicans [27] = assay: Antifungal activity against azole-resistant Candida albicans MYA-1003 after 48 hrs by microbroth dilution method; format: functional; settings: MYA-1003, 48 h; summary of the method: as §5
Aspergillus nidulans = assay: Antifungal activity against Aspergillus nidulans ATCC 38163 after 48 hrs by microbroth dilution method; format: functional; settings: ATCC 38163, 48 h
Summary of the method: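 Filamentous fungus MIC by broth microdilution, run in duplicate. All compounds are read as MIC-0 (complete inhibition).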

Candida albicans [28] = assay: Antifungal activity against azole-resistant Candida albicans ATCC 10231 after 48 hrs in presence of posaconazole by checkerboard microdilution assay; format: functional; settings: ATCC 10231, 48 h; summary of the method: as §1
Candida albicans [29] = assay: Antifungal activity against azole-resistant Candida albicans ATCC 64124 after 48 hrs in presence of posaconazole by checkerboard microdilution assay; format: functional; settings: ATCC 64124, 48 h; summary of the method: as §1
Candida albicans [30] = assay: Antifungal activity against azole-susceptible Candida albicans ATCC MYA-2876 after 48 hrs in presence of posaconazole by checkerboard microdilution assay; format: functional; settings: ATCC MYA-2876, 48 h; summary of the method: as §1

SMILES: CCCCCCCCCCCCSC[C@@H]1O[C@@H](O[C@@H]2[C@@H](O)[C@H](O[C@@H]3O[C@@H](CN)[C@H](O)[C@@H](O)[C@@H]3N)[C@@H](N)C[C@H]2N)[C@@H](O)[C@H](N)[C@H]1O (stereo in doubt)
- MIC (Candida albicans [1]): 4 µg/mL
- MIC (Candida albicans [2]): 1 µg/mL
- MIC (Candida albicans [3]): 2 µg/mL
- MIC (Candida albicans [4]): 2 µg/mL
- Activity (Candida albicans [5]): Active
- LCK (Candida albicans [6]): >=2
- Activity (Candida albicans [7]): Active
- Activity (Candida albicans [8]): 44%
- hemolysis at 1 h, 125 ug/ml [9]: 40%
- IC50 (A549): > 62.5 µg/mL
- IC50 [10]: > 125 µg/mL
- MIC (Klebsiella pneumoniae): > 128 µg/mL
- Activity [11]: inactive
- Activity (Candida albicans [12]): 90%
- MIC (Bacillus subtilis): > 128 µg/mL
- MIC (Staphylococcus aureus [13]): 32 µg/mL (≈ 47.9 µM)
- MIC (Staphylococcus aureus [14]): 16 µg/mL (≈ 24 µM)
- MIC (Staphylococcus aureus [15]): 16 µg/mL (≈ 24 µM)
- MIC [16]: > 128 µg/mL
- MIC (Enterococcus): 16 µg/mL (≈ 24 µM)
- MIC (Acinetobacter baumannii): > 128 µg/mL
- MIC (Enterobacter cloacae): > 128 µg/mL
- MIC (Escherichia coli): > 128 µg/mL
- MIC (Pseudomonas aeruginosa): 32 µg/mL (≈ 47.9 µM)
- MIC (Salmonella enterica): > 128 µg/mL
- Activity [17]: inactive
- Activity [18]: inactive
- Activity (Serratia marcescens): inactive
- Activity [19]: inactive
- Activity [20]: inactive
- MIC (Candida albicans [21]): 31.2 µg/mL (≈ 46.7 µM)
- MIC (Candida albicans [22]): 31.2 µg/mL (≈ 46.7 µM)
- MIC (Candida albicans [23]): 31.2 µg/mL (≈ 46.7 µM)
- MIC (Candida albicans [24]): 31.2 µg/mL (≈ 46.7 µM)
- MIC (Candida albicans [25]): 7.8 µg/mL (≈ 11.7 µM)
- MIC (Candida albicans [26]): 31.2 µg/mL (≈ 46.7 µM)
- MIC (Candida albicans [27]): 31.2 µg/mL (≈ 46.7 µM)
- MIC (Aspergillus nidulans): ≤ 1.95 µg/mL
- MIC (Candida albicans [28]): 8 µg/mL
- MIC (Candida albicans [29]): 2 µg/mL
- MIC (Candida albicans [30]): 2 µg/mL
